Reference: ChEMBL document CHEMBL1124663, “Design, synthesis, antineoplastic activity, and chemical properties of bis(carbamate) derivatives of 4,5-bis(hydroxymethyl)imidazole” (J Med Chem, 1989)

Assays:
[1] = tested on: Mus musculus; test: Body weight difference (BWD) of test animals administered with 50 mg/kg compound is determined on day 5 for L1210 tumor cells; type: functional
Method in brief: (§1)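 L1210 leukaemia: 10^5 cells implanted ip on day 0 in mice. Freshly prepared saline suspension given ip once daily on days 1–5. Body weight difference in g (treated minus control) taken as day 5 minus day 1. Six animals per dose.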

[2] = tested on: Mus musculus; test: Body weight difference (BWD) of test animals administered with 50 mg/kg compound is determined on day 5 for P388 tumor cells; type: functional
Method in brief: (§2)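 P388 leukaemia: about 10^6 cells in ascitic fluid inoculated ip on day 0 (CD2F1 mice). Compound given ip in normal saline as a freshly prepared solution or suspension, once daily on days 1–5. Treated-minus-control body weight difference in g, taken as day 5 minus day 1 weight. Groups of six.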

[3] = tested on: Mus musculus; test: Body weight difference (BWD) of test animals administered with 25 mg/kg compound is determined on day 14 for M5076 minus 1 tumor cells; type: functional
Method in brief: (§3)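 M5076 sarcoma: 10^6 cells inoculated ip on day 0 in B6C3F1 mice. Fresh saline suspension dosed ip every fourth day, on days 1, 5, 9 and 13. Body weight difference in g (treated minus control) taken as day 14 minus day 1. Ten mice per group.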

[4] = tested on: Mus musculus; test: Body weight difference (BWD) of test animals administered with 50 mg/kg compound is determined on day 14 for M5076 minus 1 tumor cells; type: functional; method in brief: as §3
[5] = tested on: Mus musculus; test: Body weight difference (BWD) of test animals administered with 100 mg/kg compound is determined on […] tumor cells; type: functional
Method in brief: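 MX-1 human mammary xenograft: solid tumour fragment (1 mm3, 0.5 mg) placed as a subrenal capsule implant on day 0 in NCR-nu mice. Fresh saline suspension dosed ip on days 1, 5 and 9. Body weight difference in g (treated minus control) recorded. Assay evaluated on day 11. Six mice per group.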

[6] = tested on: Mus musculus; test: Body weight difference (BWD) of test animals administered with 100 mg/kg compound is determined on day 14 for M5076 minus 1 tumor cells; type: functional; method in brief: as §3
[7] = tested on: Mus musculus; test: Body weight difference (BWD) of test animals administered with 100 mg/kg compound is determined on day 5 for L1210 tumor cells; type: functional; method in brief: as §1
[8] = tested on: Mus musculus; test: Body weight difference (BWD) of test animals administered with 100 mg/kg compound is determined on day 5 for P388 tumor cells; type: functional; method in brief: as §2
[9] = tested on: Mus musculus; test: Ability of 25 mg/kg of compound to kill L1210 tumor cells in mice is expressed as the log of the tumor cell population at the onset of treatment minus the log of the tumor cell population at the end of treatment; type: functional
Method in brief: (§4)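 L1210 leukemia, 10^5 cells implanted ip on day 0. Drug given ip daily on days 1-5 as a saline suspension freshly prepared before each injection. Read-out is median survival of treated versus control mice (% T/C), and log cell kill is derived from it.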

[10] = tested on: Mus musculus; test: Toxicity day evaluation was carried out on day 5 for animal dosed with 6.25 mg/kg compound; 5/6; type: organism-based; design: dose 6.25 mg/kg; conditions: in vivo
[11] = tested on: Mus musculus; test: The toxicity day was evaluated on day 5 for L1210 tumor cells of test animals dosed with 25 mg/kg of compound; 6/6; type: functional
Method in brief: (§5)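 L1210 leukaemia, 10^5 cells, implanted ip on day 0. Freshly prepared saline suspension dosed ip daily on days 1-5. Toxicity evaluated on day 5 as survivors over animals in the initial test group.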

[12] = tested on: Mus musculus; test: The toxicity day was evaluated on day 5 for L1210 tumor cells of test animals dosed with 50 mg/kg of compound; 6/6; type: functional; method in brief: as §5
[13] = tested on: Mus musculus; test: Toxicity day evaluation was carried out on day 5 for animal dosed with 100 mg/kg compound; 6/6; type: organism-based; design: dose 100 mg/kg; conditions: in vivo
[14] = tested on: Mus musculus; test: The percent of the median survival time of test mice compared to control mice, administered with 100 mg/kg compound on day 5 for L1210 tumor cells; type: functional; method in brief: as §4
[15] = tested on: Mus musculus; test: The percent of the median survival time of test mice compared to control mice, administered with 200 mg/kg compound on day 14 for M5076 minus 1 tumor cells; type: functional
Method in brief: (§6)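 M5076 sarcoma, 10^6 cells ip on day 0 in B6C3F1 mice. Drug given ip as a fresh saline suspension every fourth day (days 1, 5, 9, 13). % T/C is median survival of treated versus control mice, counting long-term survivors. Cures are 60-day survivors. Log cell kill is derived from this.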

[16] = tested on: Mus musculus; test: Ability of 25 mg/kg of compound to kill M5076 tumor cells in mice is expressed as the log of the tumor cell population at the onset of treatment minus the log of the tumor cell population at the end of treatment; type: functional; method in brief: as §6
[17] = tested on: Mus musculus; test: The percent of the median survival time of test mice compared to control mice is % T/C which refers to tumor size in this case. It is determined for mice administered with 60 mg/kg compound on day 11 for MX-1 tumor cells; type: functional; conditions: route intraperitoneal
Method in brief: (§7)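 Human MX-1 mammary xenograft, a 1 mm3 (0.5 mg) tumor fragment implanted under the renal capsule of NCR-nu mice on day 0. Drug given ip as a fresh saline suspension on days 1, 5 and 9. Tumor size is assessed on day 11. A negative % T/C is percent shrinkage relative to the initial implant. Survivors in the toxicity group are […].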

[18] = tested on: Mus musculus; test: The toxicity day was evaluated on day 0 for LOX tumor cells of test animals dosed with 200 mg/kg of compound; 3/6; type: functional
[19] = tested on: Mus musculus; test: The toxicity day was evaluated on day 0 for LOX tumor cells of test animals dosed with 25 mg/kg of compound; 6/6; type: functional
[20] = tested on: Mus musculus; test: The toxicity day was evaluated […] for MX-1 tumor cells of test animals dosed with 100 mg/kg of compound; 6/6; type: functional; method in brief: as §7
[21] = tested on: Mus musculus; test: The toxicity day was evaluated on day 11 for MX-1 tumor cells of test animals dosed with 60 mg/kg of compound; 6/6; type: functional
Method in brief: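 Human MX-1 mammary tumour (1 mm3, 0.5 mg) implanted under the renal capsule of NCR-nu mice on day 0. Drug was given ip as a freshly made saline suspension on days 1, 5 and 9. Readout is survivors over initial group size.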

[22] = tested on: Mus musculus; test: The toxicity day was evaluated […] for M5076 minus 1 tumor cells of test animals dosed with 200 mg/kg of compound; 10/10; type: functional
Method in brief: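 M5076 sarcoma, 10^6 cells, inoculated ip into B6C3F1 mice on day 0. Fresh saline suspension given ip every fourth day (days 1, 5, 9, 13). Toxicity survivors were scored on day 5 as survivors over initial group. Body-weight difference was day 14 minus day 1.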

[23] = tested on: Mus musculus; test: The percent of the median survival time of test mice compared to control mice, administered with 25 mg/kg compound on day 14 for M5076 minus 1 tumor cells; type: functional; method in brief: as §6
[24] = tested on: Mus musculus; test: Toxicity day evaluation was carried out on day 5 for animal dosed with 25 mg/kg compound; 6/6; type: organism-based; design: dose 25 mg/kg; conditions: in vivo
[25] = tested on: Mus musculus; test: Body weight difference (BWD) of test animals administered with 50 mg/kg compound is determined on day 10 for LOX tumor cells.
[26] = tested on: Mus musculus; test: Body weight difference (BWD) of test animals administered with 200 mg/kg compound is determined on day 10 for LOX tumor cells.
[27] = tested on: Mus musculus; test: Body weight difference (BWD) of test animals administered with 100 mg/kg compound is determined on day 10 for LOX tumor cells.

CNC(=O)OCc1nc(SC)n(C)c1COC(=O)NC
BWD [1]: -0.5 g | BWD [2]: -2.6 g | BWD [3]: -2 g | BWD [4]: -0.7 g | BWD [5]: -2.7 g | BWD [6]: -1.2 g | BWD [7]: -1.9 g | BWD [8]: -4.1 g | KE [9]: -2.23 | Survivors / animals tested [10]: 5 | Survivors / animals tested [11]: 6 | Survivors / animals tested [12]: 6 | Survivors / animals tested [13]: 6 | T/C [14]: 145% | T/C [15]: 184% | KE [16]: -1.51 | T/C [17]: -91% | Survivors / animals tested [18]: 3 | Survivors / animals tested [19]: 6 | Survivors / animals tested [20]: 6 | Survivors / animals tested [21]: 6 | Survivors / animals tested [22]: 10 | T/C [23]: 122% | Survivors / animals tested [24]: 6 | BWD [25]: -3.3 g | BWD [26]: -11.5 g | BWD [27]: -5.1 g
